Source: ChEMBL document CHEMBL1139240, “Synthesis, cytotoxic activity, DNA topoisomerase-II inhibition, molecular modeling and structure-activity relationship of 9-anilinothiazolo[5,4-b]quinoline derivatives” (Bioorg Med Chem, 2009)

Experiments:
SW480 = assay: Cytotoxicity against human SW480 cells after 72 hrs by MTT assay; assay type: functional, cell-based; details: SW480, 72 h
Method in brief: (§1)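 Cells seeded at 4.5 to 5.0 × 10^4 cells/mL/well in 24-well plates, exposed to compounds in DMSO for 72 h. MTT in PBS pH 7.2 added, formazan dissolved in DMSO, absorbance read at 540 nm. % growth inhibition = (1 − treated/untreated absorbance) × 100. Three independent experiments in quadruplicate.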

K562 = assay: Cytotoxicity against human K562 cells after 72 hrs by MTT assay; assay type: functional, cell-based; details: K562, 72 h; method in brief: as §1
HeLa = assay: Cytotoxicity against human HeLa cells after 72 hrs by MTT assay; assay type: functional, cell-based; method in brief: as §1
[1] = target: DNA topoisomerase 2-alpha (Homo sapiens, UniProt P11388); assay: Inhibition of human DNA topoisomerase 2-mediated Crithidia fasciculata kDNA decatenation using ethidium bromide staining by agarose gel electrophoresis
Chain of DNA topoisomerase 2-alpha (P11388 whole entry): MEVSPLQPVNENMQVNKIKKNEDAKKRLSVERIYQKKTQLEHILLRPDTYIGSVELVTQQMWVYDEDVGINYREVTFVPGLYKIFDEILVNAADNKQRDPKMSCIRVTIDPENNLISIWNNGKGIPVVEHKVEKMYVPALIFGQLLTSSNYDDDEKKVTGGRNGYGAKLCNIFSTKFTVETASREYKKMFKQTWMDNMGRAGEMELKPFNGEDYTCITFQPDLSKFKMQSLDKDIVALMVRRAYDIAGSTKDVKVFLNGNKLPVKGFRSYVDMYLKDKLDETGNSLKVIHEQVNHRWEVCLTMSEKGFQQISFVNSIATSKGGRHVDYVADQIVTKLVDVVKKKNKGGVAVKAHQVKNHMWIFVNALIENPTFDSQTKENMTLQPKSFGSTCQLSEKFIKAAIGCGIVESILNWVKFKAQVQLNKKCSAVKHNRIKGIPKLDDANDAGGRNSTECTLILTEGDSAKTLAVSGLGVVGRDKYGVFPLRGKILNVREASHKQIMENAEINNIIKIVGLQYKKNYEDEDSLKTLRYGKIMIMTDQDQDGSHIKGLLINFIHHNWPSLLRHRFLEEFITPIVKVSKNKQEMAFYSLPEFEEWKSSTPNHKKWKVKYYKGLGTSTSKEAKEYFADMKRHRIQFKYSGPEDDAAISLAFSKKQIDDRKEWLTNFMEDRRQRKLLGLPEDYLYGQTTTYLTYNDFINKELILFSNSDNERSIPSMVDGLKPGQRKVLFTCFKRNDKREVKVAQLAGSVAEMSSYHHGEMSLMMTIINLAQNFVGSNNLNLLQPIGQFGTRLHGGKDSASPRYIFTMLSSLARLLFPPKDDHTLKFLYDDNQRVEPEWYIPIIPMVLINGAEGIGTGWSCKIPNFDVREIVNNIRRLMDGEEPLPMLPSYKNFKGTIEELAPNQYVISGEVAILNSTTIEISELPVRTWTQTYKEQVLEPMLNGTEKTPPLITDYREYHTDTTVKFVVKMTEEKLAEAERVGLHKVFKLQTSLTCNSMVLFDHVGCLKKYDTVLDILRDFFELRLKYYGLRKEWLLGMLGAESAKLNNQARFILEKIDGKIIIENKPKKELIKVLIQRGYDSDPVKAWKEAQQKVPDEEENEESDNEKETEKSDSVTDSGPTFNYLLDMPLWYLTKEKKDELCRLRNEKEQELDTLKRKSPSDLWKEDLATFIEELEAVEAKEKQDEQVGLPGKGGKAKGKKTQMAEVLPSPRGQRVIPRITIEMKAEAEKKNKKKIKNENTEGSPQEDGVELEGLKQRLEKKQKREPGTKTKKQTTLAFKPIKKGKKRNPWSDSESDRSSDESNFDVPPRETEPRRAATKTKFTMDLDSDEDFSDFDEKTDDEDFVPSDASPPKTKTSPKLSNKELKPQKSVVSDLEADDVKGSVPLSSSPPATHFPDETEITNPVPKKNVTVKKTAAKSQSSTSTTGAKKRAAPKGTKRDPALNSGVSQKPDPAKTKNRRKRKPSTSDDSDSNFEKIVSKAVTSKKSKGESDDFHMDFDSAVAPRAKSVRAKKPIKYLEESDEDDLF
Method in brief: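 Crithidia fasciculata kDNA (5 µg/mL) with 4 units human Topo II in 30 mM Tris–HCl pH 7.6, 60 mM NaCl, 8 mM MgCl2, 15 mM 2-mercaptoethanol, 3 mM ATP, 8% DMSO, 30 min at 37 °C. Proteinase K follows, then chloroform/isoamyl extraction and agarose gel with ethidium bromide. Decatenated plus linear DNA quantified densitometrically as % of total. Screened at 160 µM, IC50 from 1–160 µM curves.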

SW-620 = assay: Cytotoxicity against human SW620 cells after 72 hrs by MTT assay; assay type: functional, cell-based; details: SW-620, 72 h; method in brief: as §1

| Compound | IC50 (SW480) [µM] | IC50 (K562) [µM] | IC50 (HeLa) [µM] | IC50 [1] [µM] | IC50 (SW-620) [µM] |
| --- | --- | --- | --- | --- | --- |
| CSc1nc2c(Nc3cccc(NC(C)=O)c3)c3ccccc3nc2s1 | > 80 | > 80 | > 80 | 29.6 | > 80 |
| COc1ccc(Nc2c3cc(F)ccc3nc3sc(SC)nc23)cc1 | > 80 | 54.9 | > 80 | – | > 80 |
| CSc1nc2c(Nc3cccc(N)c3)c3ccccc3nc2s1 | > 80 | > 80 | > 80 | 16.7 | > 80 |
| Clc1c2ccccc2nc2sc(N3CCCCC3)nc12 | > 80 | > 80 | > 80 | – | > 80 |
| CSc1nc2c(Nc3ccc(Cl)cc3)c3ccccc3nc2s1 | > 80 | 79.5 | > 80 | 20.5 | > 80 |
| CNc1cccc(Nc2c3ccccc3nc3sc(SC)nc23)c1 | > 80 | 46.9 | 46.2 | 12.3 | > 80 |
| COc1cccc(Nc2c3cc(F)ccc3nc3sc(SC)nc23)c1 | 13.7 | – | 15.8 | – | 12.2 |
| c1ccc(Nc2c3ccccc3nc3sc(N4CCCCC4)nc23)cc1 | > 80 | > 80 | > 80 | – | > 80 |
| CCN(CC)CCCNc1nc2c(Nc3ccc(C#N)cc3)c3ccccc3nc2s1 | 22.7 | 12.9 | 24.2 | – | 29.2 |
| CSc1nc2c(Nc3cccc(Cl)c3)c3ccccc3nc2s1 | > 80 | 80.3 | 69.4 | 21.2 | > 80 |
| CCN(CC)CCNc1nc2c(Nc3ccc(C#N)cc3)c3ccccc3nc2s1 | 14.2 | 8.36 | 15.2 | – | 16.5 |
| CSc1nc2c(Nc3ccccc3)c3cc(F)ccc3nc2s1 | > 80 | > 80 | > 80 | – | > 80 |
| CSc1nc2c(Nc3cccc(O)c3)c3ccccc3nc2s1 | > 80 | > 80 | > 80 | 64.3 | > 80 |
| CCN(CC)CCNc1nc2c(Nc3cccc(Cl)c3)c3ccccc3nc2s1 | 14.3 | 12.2 | 9.12 | – | 17.8 |
| CSc1nc2c(Nc3cccc(/C(C)=N\O)c3)c3ccccc3nc2s1 | 37.3 | 32.8 | 34.2 | – | 39.4 |
| CCN(CC)CCNc1nc2c(Nc3ccccc3)c3ccccc3nc2s1 | 37.7 | 16.8 | 16 | 169 | 21.6 |
| CCN(CC)CCNc1nc2c(Nc3ccc(OC)cc3)c3ccccc3nc2s1 | 12 | 10.9 | 13.6 | – | 16.4 |
| CN1CCN(c2nc3c(Cl)c4ccccc4nc3s2)CC1 | > 80 | > 80 | > 80 | – | > 80 |

| Compound | IC50 (SW480) [µM] | IC50 (K562) [µM] | IC50 (HeLa) [µM] | IC50 [1] [µM] | IC50 (SW-620) [µM] |
| --- | --- | --- | --- | --- | --- |
| CN1CCN(c2nc3c(Nc4ccccc4)c4ccccc4nc3s2)CC1 | 41.8 | 73 | 60.7 | – | > 80 |
| COc1cc(NS(C)(=O)=O)ccc1Nc1c2ccccc2nc2ccccc12 [AMSACRINE] | 27.7 | 19.9 | 9.5 | 9.94 | 16.7 |
| CCN(CC)CCNc1nc2c(Nc3ccc(Cl)cc3)c3ccccc3nc2s1 | 12.6 | 7.26 | 10.2 | – | 12.2 |
| CCN(CC)CCCNc1nc2c(Nc3ccccc3)c3ccccc3nc2s1 | 6.9 | 7.52 | 6.27 | – | 16.6 |
| CSc1nc2c(Nc3ccc(C#N)cc3)c3cc(F)ccc3nc2s1 | > 80 | – | > 80 | – | > 80 |
| CSc1nc2c(Nc3cccc(C(F)(F)F)c3)c3ccccc3nc2s1 | 65.1 | 67.1 | 43.3 | 15.4 | 62.3 |
| CCN(CC)CCCNc1nc2c(Nc3ccc(Cl)cc3)c3ccccc3nc2s1 | 4.92 | 3.36 | 8.82 | – | 7.48 |
| CCN(CC)CCNc1nc2c(Nc3cccc(C#N)c3)c3ccccc3nc2s1 | 13.1 | 12.5 | 13.3 | – | 14.6 |
| CCN(CC)CCCNc1nc2c(Nc3cccc(C#N)c3)c3ccccc3nc2s1 | 11.5 | 12.9 | 19.2 | – | 19.7 |
| CCOC(=O)c1cccc(Nc2c3ccccc3nc3sc(SC)nc23)c1 | > 80 | > 80 | > 80 | – | > 80 |
| CCN(CC)CCNc1nc2c(Nc3cccc(OC)c3)c3ccccc3nc2s1 | 11.5 | 23.5 | 19.2 | – | 20 |
| CSc1nc2c(Nc3ccccc3)c3ccccc3nc2s1 | > 80 | > 80 | > 80 | – | > 80 |
| Clc1c2ccccc2nc2sc(N3CCOCC3)nc12 | > 80 | > 80 | > 80 | – | > 80 |
| CSc1nc2c(Nc3cccc(C#N)c3)c3cc(F)ccc3nc2s1 | > 80 | 55.4 | > 80 | – | > 80 |
| CSc1nc2c(Nc3cccc(C(C)=O)c3)c3ccccc3nc2s1 | > 80 | > 80 | > 80 | – | > 80 |
| c1ccc(Nc2c3ccccc3nc3sc(N4CCOCC4)nc23)cc1 | > 80 | > 80 | > 80 | – | > 80 |
| CSc1nc2c(Nc3cc(N)cc(CO)c3)c3ccccc3nc2s1 | > 80 | > 80 | > 80 | 18 | > 80 |
| CCN(CC)CCCNc1nc2c(Nc3cccc(Cl)c3)c3ccccc3nc2s1 | 7.91 | 9.84 | 7.46 | 40.9 | 10.2 |
